From ChEMBL document CHEMBL1128269, “Synthesis and biological evaluation of NK1 antagonists derived from L-tryptophan” (J Med Chem, 1995)
Each block holds one compound with its values, some of them ahead of it.

Assays:
[1] = molecular target: T1, Substance-P receptor (Homo sapiens, UniProt P25103); assay: Binding affinity against human Tachykinin receptor 1 expressed in CHO cells was measured by its ability to displace [125I]- Tyr-8 substance P.; format: cell-based
[2] = molecular target: T1, Substance-P receptor; assay: Binding affinity against wild type human Tachykinin receptor 1 expressed in CHO cells was measured by its ability to displace [125I]- Tyr-8 substance P.; format: cell-based
[3] = molecular target: Substance-P receptor (Homo sapiens, UniProt P25103, Q165A); assay: Binding affinity against Gln165Ala mutant type human Tachykinin receptor 1 expressed in CHO cells was measured by its ability to displace [125I]- Tyr-8 substance P.; format: cell-based
Sequence of Substance-P receptor (Homo sapiens, UniProt P25103, Q165A) (P25103 whole entry Q165A): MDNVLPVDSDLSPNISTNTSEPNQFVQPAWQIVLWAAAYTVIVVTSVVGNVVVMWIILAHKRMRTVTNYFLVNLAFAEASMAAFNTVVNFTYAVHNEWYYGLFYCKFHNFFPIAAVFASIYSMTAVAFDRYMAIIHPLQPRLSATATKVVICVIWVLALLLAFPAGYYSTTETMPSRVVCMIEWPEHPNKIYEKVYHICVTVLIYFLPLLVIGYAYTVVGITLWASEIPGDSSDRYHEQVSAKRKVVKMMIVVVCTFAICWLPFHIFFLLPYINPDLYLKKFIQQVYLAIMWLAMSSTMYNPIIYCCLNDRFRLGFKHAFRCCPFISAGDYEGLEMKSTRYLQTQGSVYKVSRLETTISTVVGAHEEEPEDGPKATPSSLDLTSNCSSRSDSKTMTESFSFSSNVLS

[4] = system: Mustela putorius furo; assay: Maximum change in the mean arterial blood pressure in the anesthetized ferret of substance P at 1 mg/Kg intravenous bolus; format: functional
In short: (§1)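 Ferrets were anesthetized with sodium pentobarbitone (40 mg/kg ip), maintained with sodium barbitalone (300 mg/kg ip), tracheally cannulated and ventilated with room air. Blood pressure was recorded via the femoral artery. Rising cumulative iv bolus doses (vehicle: distilled water, 1 mL/kg, or PEG, 0.5 mL/kg) went in via the femoral vein, with vehicle controls. Maximum change in mean arterial pressure is mean ± SD, n≥3.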

[5] = system: Cavia porcellus; assay: Inhibition of substance P-induced dermal plasma extravasation in the guinea pig 1 hr after oral dose; format: functional; conditions: PIG1, Plasma, read-out: ID50 (the source's name)
In short: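 Guinea pigs were dosed orally 1 h before 0.5 pmol substance P was injected into the dorsal skin. Evans blue was given iv before the challenge. Plasma leakage was quantified from dye levels in the skin around the injection sites, and ID50 was expressed in mg/kg.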

[6] = system: Mustela putorius furo; assay: Maximum change in the mean arterial blood pressure in the anesthetized ferret of substance P at 3 mg/Kg intravenous bolus; format: functional; in short: as §1
[7] = system: Mustela putorius furo; assay: Effect on heart rate of substance P antagonist was determined as change heart rate in the anesthetized ferret at 0.3 mg/Kg intravenous bolus; format: functional
In short: (§2)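 Ferrets anesthetized with sodium pentobarbitone (40 mg/kg ip), maintained with sodium barbitalone (300 mg/kg ip); tracheal cannula with artificial ventilation on room air; femoral artery cannulated for recording, femoral vein for dosing. Rising cumulative iv bolus doses, in distilled water (1 mL/kg) or poly(ethylene glycol) (0.5 mL/kg), with matched vehicle controls. Change in heart rate, mean ± SD of at least three determinations.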

[8] = system: Mustela putorius furo; assay: Maximum change in the mean arterial blood pressure in the anesthetized ferret of substance P at 0.3 mg/Kg intravenous bolus; format: functional
In short: (§3)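 Pentobarbitone-induced (40 mg/kg ip), barbitalone-maintained (300 mg/kg ip) ferret anesthesia; trachea cannulated, ventilated with room air; blood pressure recorded via femoral artery, compounds given via femoral vein as rising cumulative iv boluses in distilled water (1 mL/kg) or poly(ethylene glycol) (0.5 mL/kg), matched vehicle controls. Maximum change in mean arterial pressure, mean ± SD, at least three determinations.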

[9] = system: Mustela putorius furo; assay: Maximum change in the mean arterial blood pressure in the anesthetized ferret of substance P at 0.1 mg/Kg intravenous bolus; format: functional; in short: as §3
[10] = system: Mustela putorius furo; assay: Effect on heart rate of substance P antagonist was determined as change heart rate in the anesthetized ferret at 3 mg/Kg intravenous bolus; format: functional; in short: as §2
[11] = system: Mustela putorius furo; assay: Effect on heart rate of substance P antagonist was determined as change heart rate in the anesthetized ferret at 1 mg/Kg intravenous bolus; format: functional; in short: as §2
[12] = system: Mustela putorius furo; assay: Effect on heart rate of substance P antagonist was determined as change heart rate in the anesthetized ferret at 0.1 mg/Kg intravenous bolus; format: functional; in short: as §2
[13] = system: Mustela putorius furo; assay: Maximum change in the mean arterial blood pressure in the anesthetized ferret of substane P at 0.1 mg/Kg intravenous bolus; format: functional; in short: as §3
[14] = system: Mustela putorius furo; assay: Maximum change in the mean arterial blood pressure in the anesthetized ferret of substane P at 0.3 mg/Kg intravenous bolus; format: functional; in short: as §3
[15] = system: Mustela putorius furo; assay: Maximum change in the mean arterial blood pressure in the anesthetized ferret of substane P at 3 mg/Kg intravenous bolus; format: functional; in short: as §3
[16] = system: Mustela putorius furo; assay: Maximum change in the mean arterial blood pressure in the anesthetized ferret of substane P at 1 mg/Kg intravenous bolus; format: functional; in short: as §3

T1 sequence (P25103 whole entry): as the sequence (P25103 whole entry Q165A) above, with A165Q counted along it

SMILES: O=C(Cc1ccncc1)N[C@@H](Cc1c[nH]c2ccccc12)C(=O)CCc1cc(C(F)(F)F)cc(C(F)(F)F)c1
IC50 [2]: 0.4 nM | IC50 [3]: 10 nM | MABP [4]: -20 | IC50 [1]: 0.5 nM | ED50 [5]: 1.9 mg/kg

SMILES: O=C(CCc1cc(C(F)(F)F)cc(C(F)(F)F)c1)[C@H](Cc1c[nH]c2ccccc12)NC(=O)C12CCN(CC1)CC2
MABP [6]: 34 | IC50 [2]: 1 nM | Change in heart rate [7]: 2 | IC50 [3]: 8 nM | MABP [8]: 4 | MABP [9]: 2 | Change in heart rate [10]: 1 | MABP [4]: 18 | Change in heart rate [11]: 1 | IC50 [1]: 0.9 nM | ED50 [5]: 1.8 mg/kg | Change in heart rate [12]: 3

SMILES: CN(C)CCC(=O)N[C@@H](Cc1c[nH]c2ccccc12)C(=O)CCc1cc(C(F)(F)F)cc(C(F)(F)F)c1
ED50 [5]: 10 mg/kg

SMILES: O=C(CCc1ccncc1)N[C@@H](Cc1c[nH]c2ccccc12)C(=O)CCc1cc(C(F)(F)F)cc(C(F)(F)F)c1
IC50 [1]: 0.47 nM

SMILES: CC(=O)N[C@H](COCc1cc(C)cc(C)c1)Cc1c[nH]c2ccccc12
IC50 [1]: 767 nM

SMILES: Cc1cc(C)cc(CN(C)C(=O)[C@H](Cc2c[nH]c3ccccc23)NC(=O)c2ccccc2)c1
IC50 [1]: 1030 nM

SMILES: FC(F)(F)c1cccc(CO[C@H]2C3CCN(CC3)[C@H]2C(c2ccccc2)c2ccccc2)c1
IC50 [2]: 53 nM | IC50 [3]: 2100 nM | IC50 [1]: 53 nM

SMILES: COc1ccccc1CN[C@H]1C2CCN(CC2)[C@H]1C(c1ccccc1)c1ccccc1 [CP-96345]
Change in heart rate [7]: 13 | MABP [13]: 11 | MABP [14]: 21 | MABP [15]: 63 | Change in heart rate [10]: 65 | Change in heart rate [11]: 21 | Change in heart rate [12]: 7 | MABP [16]: 46

SMILES: COc1ccccc1CN[C@H]1CCCN[C@H]1c1ccccc1 [CP-99994]
MABP [8]: 13 | MABP [9]: 10 | MABP [4]: 12 | ED50 [5]: 1.6 mg/kg

Now from value to compound, other results behind:

IC50 [1]: 0.6 nM
SMILES: CN(C)CCCCC(=O)N[C@@H](Cc1c[nH]c2ccccc12)C(=O)CCc1cc(C(F)(F)F)cc(C(F)(F)F)c1

IC50 [2]: 2 nM | IC50 [3]: 4 nM | IC50 [1]: 3.5 nM
SMILES: O=C(CN1CCOCC1)N[C@@H](Cc1c[nH]c2ccccc12)C(=O)CCc1cc(C(F)(F)F)cc(C(F)(F)F)c1

IC50 [1]: 3.8 nM
SMILES: O=C(Cc1cnc[nH]1)N[C@@H](Cc1c[nH]c2ccccc12)C(=O)CCc1cc(C(F)(F)F)cc(C(F)(F)F)c1

IC50 [1]: 0.6 nM
SMILES: O=C(CCN1CCCCC1)N[C@@H](Cc1c[nH]c2ccccc12)C(=O)CCc1cc(C(F)(F)F)cc(C(F)(F)F)c1

IC50 [1]: 0.3 nM
SMILES: O=C(CCCN1CCCC1)N[C@@H](Cc1c[nH]c2ccccc12)C(=O)CCc1cc(C(F)(F)F)cc(C(F)(F)F)c1

IC50 [1]: 0.7 nM
SMILES: CN(C)CCCC(=O)N[C@@H](Cc1c[nH]c2ccccc12)C(=O)CCc1cc(C(F)(F)F)cc(C(F)(F)F)c1
ED50 [5]: 4 mg/kg

IC50 [2]: 0.24 nM | IC50 [3]: 1.4 nM | IC50 [1]: 0.17 nM
SMILES: O=C(CCCN1CCOCC1)N[C@@H](Cc1c[nH]c2ccccc12)C(=O)CCc1cc(C(F)(F)F)cc(C(F)(F)F)c1

IC50 [1]: 0.37 nM
SMILES: O=C(CCC1CCNCC1)N[C@@H](Cc1c[nH]c2ccccc12)C(=O)CCc1cc(C(F)(F)F)cc(C(F)(F)F)c1
